Results gathered from unrelated publications.
Lines come from different studies, so protocols differ.

For COc1cc2c3c(n(CCCN4CCOCC4)c(=O)c2cc1OC)-c1cc2c(cc1C3=O)OCO2, the half-life was 2.1 h (male Fischer 344 rat, plasma; intravenous, 12 mg/m², single dose).
The half-life of COC(=O)[C@H](N)CSSC[C@@H](N)C(=O)OC is reported as 0.136 h (chemical stability; rat, plasma).
COc1ccc2c(=O)n(C)c(-c3ccccc3)nc2c1 gave a concentration of 20.4 ng/g (male Sprague-Dawley rat, brain; oral, 30 mg/kg, 30 min, single dose).
The half-life of Oc1c(Br)cc(Cl)c2cccnc12 is reported as 8.9 h (Sprague-Dawley rat, plasma; intravenous, 2 mg/kg).
CCc1cc(OC)c2nccc(N3CCc4c(cc(Cn5ccnc5)cc4-c4cn(C)nc4C(F)(F)F)C3=O)c2c1 gave a C0 of 1150 ng/mL (male Sprague-Dawley rat, plasma; intravenous, 3 mg/kg).
The concentration of Cc1noc(C)c1Cn1cc(N2C(=O)N(Cc3cccc(O)c3)C(C)(C)C2=O)cn1 is reported as 2.9 ng/mL (male Sprague-Dawley rat, plasma; oral, 100 mg/kg, 4 h, single dose).
COc1cccc(-c2n[nH]c(SCc3ccccn3)n2)c1OC gave a concentration of 1160 ng/mL (male Sprague-Dawley rat, plasma; oral, 10 mg/kg, 2 h, single dose).
For CCOC(=O)[C@@]12C[C@@H]1[C@@H](n1ccc3c(NC)nc(C#Cc4ccc(Cl)s4)nc31)[C@H](O)[C@@H]2O, the concentration was 1.88 ng/mL (male Sprague-Dawley rat, plasma; intravenous, 0.5 mg/kg, 4 h).
With CCc1cc(-c2noc(-c3cc(OC)nc(C4CCCC4)c3)n2)cc(C)c1OC[C@@H](O)CO the concentration was 12.7 ng/mL (Wistar rat, plasma; oral, 0.3 mg/kg, 6 h, single dose).
For Cc1noc(C)c1Cn1cc(N2C(=O)CN(Cc3cccc(O)c3)C2=O)cn1, the concentration was 2.72 ng/mL (male Sprague-Dawley rat, plasma; oral, 10 mg/kg, 4 h).
CCc1cc(C(=O)NC)c2nccc(N3CCc4c(cc(Cn5ccnc5)cc4-c4cn(C)nc4C(F)(F)F)C3=O)c2c1 gave a half-life of 0.6 h (male Sprague-Dawley rat, plasma; oral, 50 mg/kg).
